Measured values from ChEMBL document CHEMBL5029182, “Discovery of aryl aminothiazole γ-secretase modulators with novel effects on amyloid β-peptide production” (Bioorg Med Chem Lett, 2021).
Active and inactive are the calls of the source. The calls are words filed in the database; no cut-off is given here.

Legend:
Format in all cases: cell-based
[1] = target: T1, Gamma-secretase (Homo sapiens) (UniProt Q96BI3+Q9NZ42+Q8WW43+P49768+Q92542+P49810); experiment: Modulation of gamma secretase in HEK293 cells expressing APP-C99 assessed as increase in Abeta37 levels at 5 uM incubated for 2 hrs by sandwich ELISA
Method in brief: (§1)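 HEK293 cells stably expressing C99 with signal sequence, grown in 24-well plates. Single compound concentration 5 μM as initial screen. Aβ37, Aβ38, Aβ40 and Aβ42 secreted into medium each quantified by a specific two-antibody sandwich ELISA. Levels compared with DMSO vehicle alone.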

[2] = target: T1, Gamma-secretase (Homo sapiens); experiment: Modulation of gamma secretase in HEK293 cells expressing APP-C99 assessed as increase in Abeta38 levels at 5 uM incubated for 2 hrs by sandwich ELISA; method in brief: as §1
[3] = target: T1, Gamma-secretase (Homo sapiens); experiment: Modulation of gamma secretase in HEK293 cells expressing APP-C99 assessed as decrease in Abeta40 levels at 5 uM incubated for 2 hrs by sandwich ELISA; method in brief: as §1
[4] = target: T1, Gamma-secretase (Homo sapiens); experiment: Modulation of gamma secretase in HEK293 cells expressing APP-C99 assessed as decrease in Abeta42 levels at 5 uM incubated for 2 hrs by sandwich ELISA; method in brief: as §1
[5] = target: T1, Gamma-secretase (Homo sapiens); experiment: Modulation of gamma secretase in HEK293 cells expressing APP-C99 assessed as effect on amyloid beta peptide levels at up to 10 uM incubated for 2 hrs by sandwich ELISA; conditions: dose microM <=10, time 2.0 hrs
Method in brief: (§2)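 Concentration-response in HEK293 cells stably expressing C99 (APP C-terminal 99 residues with signal sequence), up to a maximum of 10 μM. Secreted Aβ37, Aβ38, Aβ40 and Aβ42 in medium each measured by a specific sandwich ELISA. Total secreted Aβ also determined by ELISA. Levels compared against DMSO vehicle alone.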

[6] = target: T1, Gamma-secretase (Homo sapiens); experiment: Modulation of gamma secretase in HEK293 cells expressing APP-C99 assessed as increase in Abeta37 levels incubated for 2 hrs by sandwich ELISA; conditions: filed as modulator
Method in brief: (§3)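 HEK293 cells transiently transfected with C99 (APP C-terminal fragment carrying a signal sequence for membrane insertion) and treated over a concentration range. Secreted Aβ37, Aβ38, Aβ40 and Aβ42 in medium each detected by a specific two-antibody sandwich ELISA. Levels expressed relative to DMSO vehicle alone.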

[7] = target: T1, Gamma-secretase (Homo sapiens); experiment: Modulation of gamma secretase in HEK293 cells expressing APP-C99 assessed as increase in Abeta38 levels incubated for 2 hrs by sandwich ELISA; conditions: filed as modulator; method in brief: as §3
[8] = target: T1, Gamma-secretase (Homo sapiens); experiment: Modulation of gamma secretase in HEK293 cells expressing APP-C99 assessed as decrease in Abeta40 levels incubated for 2 hrs by sandwich ELISA; method in brief: as §3
[9] = target: T1, Gamma-secretase (Homo sapiens); experiment: Modulation of gamma secretase in HEK293 cells expressing APP-C99 assessed as decrease in Abeta42 levels incubated for 2 hrs by sandwich ELISA; method in brief: as §3
[10] = target: T1, Gamma-secretase (Homo sapiens); experiment: Modulation of gamma secretase in HEK293 cells expressing APP-C99 assessed as increase in Abeta37 levels at up to 10 uM incubated for 2 hrs by sandwich ELISA; conditions: filed as modulator, dose microM <=10, time 2.0 hrs; method in brief: as §2
[11] = target: T1, Gamma-secretase (Homo sapiens); experiment: Modulation of gamma secretase in HEK293 cells expressing APP-C99 assessed as increase in Abeta38 levels at up to 10 uM incubated for 2 hrs by sandwich ELISA; conditions: dose microM <=10, time 2.0 hrs; method in brief: as §2
[12] = target: T1, Gamma-secretase (Homo sapiens); experiment: Modulation of gamma secretase in HEK293 cells expressing APP-C99 assessed as decrease in Abeta40 levels at up to 10 uM incubated for 2 hrs by sandwich ELISA; conditions: dose microM <=10, time 2.0 hrs; method in brief: as §2
[13] = target: T1, Gamma-secretase (Homo sapiens); experiment: Modulation of gamma secretase in HEK293 cells expressing APP-C99 assessed as decrease in Abeta42 levels at up to 10 uM incubated for 2 hrs by sandwich ELISA; conditions: dose microM <=10, time 2.0 hrs; method in brief: as §2

Question: Cc1cn(-c2ccc(-c3csc(Nc4cc(Br)c(Br)cc4Br)n3)cc2F)cn1 was tested. Which Activity ([1]; filed as modulator) did it give?
Answer: Active

Question: What about the Activity ([2]; filed as modulator) of the same compound?
Answer: Active

Question: What about the Activity [3] of the same compound?
Answer: inactive

Question: And the Activity [4]?
Answer: inactive

Question: What does the source list for Cc1cn(-c2ccc(-c3csc(Nc4cccc(F)c4)n3)cc2F)cn1?
Answer: Activity ([1]; filed as modulator): Active; Activity ([2]; filed as modulator): Active; Activity [3]: inactive; Activity [4]: inactive

Question: Which results are given for Cc1cn(-c2ccc(-c3csc(Nc4ccccc4F)n3)cc2F)cn1?
Answer: Activity ([1]; filed as modulator): Active; Activity ([2]; filed as modulator): Active; Activity [3]: inactive; Activity [4]: inactive

Question: Cc1cn(-c2ccc(-c3csc(Nc4ccccc4)n3)cc2F)cn1 was tested. Which Activity [5] did it give?
Answer: inactive

Question: Which Activity [5] does the source give for Cc1ccc(Nc2nc(-c3ccc(-n4cnc(C)c4)c(F)c3)cs2)c(C)c1 here?
Answer: inactive

Question: What does the source list for Cc1cn(-c2ccc(-c3csc(Nc4cc(F)ccc4C)n3)cc2F)cn1?
Answer: Activity [6]: Dose-Dependent Effect; Activity [7]: Dose-Dependent Effect; Activity [8]: inactive; Activity [9]: inactive

Question: Which results are given for Cc1ccc(F)c(Nc2nc(-c3ccc(-n4cnc(C)c4)c(F)c3)cs2)c1?
Answer: Activity [6]: Dose-Dependent Effect; Activity [7]: Dose-Dependent Effect; Activity [8]: inactive; Activity [9]: inactive

Question: Which results are given for Cc1cn(-c2ccc(-c3csc(Nc4cc(F)c(C)cc4C)n3)cc2F)cn1?
Answer: Activity [1]: inactive; Activity [2]: inactive; Activity [3]: inactive; Activity [4]: inactive

Question: How did the Activity ([1]; filed as modulator) turn out when Cc1cn(-c2ccc(-c3csc(Nc4ccc(Cl)cc4Cl)n3)cc2F)cn1 was run?
Answer: Active

Question: And the Activity ([2]; filed as modulator)?
Answer: Active

Question: And the Activity [3]?
Answer: inactive

Question: And the Activity [4]?
Answer: inactive

Question: How did the Activity ([5]; filed as modulator) turn out when Cc1cn(-c2ccc(-c3csc(NC4CCCCC4)n3)cc2F)cn1 was run?
Answer: Active

Question: Cc1cn(-c2ccc(-c3csc(NC4C5CC6CC(C5)CC4C6)n3)cc2F)cn1 (stereo unspecified) was tested. Which Activity ([5]; filed as modulator) did it give?
Answer: Active

Question: For Cc1cn(-c2ccc(-c3csc(Nc4ccc(F)c(F)c4)n3)cc2F)cn1, which Activity [1] is on record?
Answer: inactive

Question: What about the Activity [2] of the same compound?
Answer: inactive

Question: What about the Activity [3] of the same compound?
Answer: inactive

Question: And the Activity [4]?
Answer: inactive

Question: What does the source list for CCc1cc(Nc2nc(-c3ccc(-n4cnc(C)c4)c(F)c3)cs2)c(F)cc1C?
Answer: Activity ([3]; filed as modulator): Active; Activity ([4]; filed as modulator): Active

Question: How did the Activity ([5]; filed as modulator) turn out when Cc1cn(-c2ccc(-c3csc(Nc4ccc([N+](=O)[O-])cc4)n3)cc2F)cn1 was run?
Answer: Active

Question: For Cc1cn(-c2ccc(-c3csc(Nc4cc(C)c(C)cc4C)n3)cc2F)cn1, which Activity ([5]; filed as modulator) is on record?
Answer: Active

Question: What does the source list for Cc1cn(-c2ccc(-c3csc(Nc4ccc(F)cc4)n3)cc2F)cn1?
Answer: Activity ([1]; filed as modulator): Active; Activity ([2]; filed as modulator): Active; Activity [3]: inactive; Activity [4]: inactive

Question: Which results are given for Cc1cn(-c2ccc(-c3csc(Nc4cccc(F)c4F)n3)cc2F)cn1?
Answer: Activity [1]: inactive; Activity [2]: inactive; Activity [3]: inactive; Activity [4]: inactive

Question: Cc1cn(-c2ccc(-c3csc(Nc4cc(C)c(F)cc4C)n3)cc2F)cn1 was tested. Which Activity ([1]; filed as modulator) did it give?
Answer: Active

Question: What about the Activity ([2]; filed as modulator) of the same compound?
Answer: Active

Question: What about the Activity [3] of the same compound?
Answer: inactive

Question: What about the Activity [4] of the same compound?
Answer: inactive

Question: With Cc1cn(-c2ccc(-c3csc(Nc4cc(F)ccc4F)n3)cc2F)cn1 as the compound, how does the Activity [1] read?
Answer: inactive

Question: What about the Activity [2] of the same compound?
Answer: inactive

Question: What about the Activity [3] of the same compound?
Answer: inactive

Question: And the Activity [4]?
Answer: inactive

Question: How did the Activity [1] turn out when Cc1cn(-c2ccc(-c3csc(Nc4cc(Cl)c(Cl)cc4Cl)n3)cc2F)cn1 was run?
Answer: inactive

Question: And the Activity [2]?
Answer: inactive

Question: What about the Activity [3] of the same compound?
Answer: inactive

Question: What about the Activity [4] of the same compound?
Answer: inactive

Question: What does the source list for Cc1cn(-c2ccc(-c3csc(Nc4ccc(F)cc4F)n3)cc2F)cn1?
Answer: Activity ([1]; filed as modulator): Active; Activity ([2]; filed as modulator): Active; Activity [3]: inactive; Activity [4]: inactive

Question: With Cc1cn(-c2ccc(-c3csc(NCc4ccccc4)n3)cc2F)cn1 as the compound, how does the Activity ([5]; filed as modulator) read?
Answer: Active

Question: For Cc1ccc(Nc2nc(-c3ccc(-n4cnc(C)c4)c(F)c3)cs2)c(F)c1, which Activity [6] is on record?
Answer: Dose-Dependent Effect

Question: And the Activity [7]?
Answer: Dose-Dependent Effect

Question: What about the Activity [8] of the same compound?
Answer: inactive

Question: And the Activity [9]?
Answer: inactive

Question: For Cc1cn(-c2ccc(-c3csc(Nc4ccc(O)cc4)n3)cc2F)cn1, which Activity ([5]; filed as modulator) is on record?
Answer: Active

Question: Cc1cn(-c2ccc(-c3csc(Nc4cc(F)c(F)cc4F)n3)cc2F)cn1 was tested. Which Activity [10] did it give?
Answer: Active

Question: And the Activity [11]?
Answer: inactive

Question: What about the Activity [12] of the same compound?
Answer: inactive

Question: And the Activity [13]?
Answer: inactive

Question: How did the Activity ([1]; filed as modulator) turn out when Cc1cn(-c2ccc(-c3csc(Nc4c(F)cc(F)cc4F)n3)cc2F)cn1 was run?
Answer: Active

Question: What about the Activity ([2]; filed as modulator) of the same compound?
Answer: Active

Question: And the Activity ([3]; filed as modulator)?
Answer: Active

Question: And the Activity ([4]; filed as modulator)?
Answer: Active

Question: What does the source list for Cc1cn(-c2ccc(-c3csc(Nc4c(F)cccc4F)n3)cc2F)cn1?
Answer: Activity [1]: inactive; Activity [2]: inactive; Activity [3]: inactive; Activity [4]: inactive

Question: Which Activity ([1]; filed as modulator) does the source give for Cc1cn(-c2ccc(-c3csc(Nc4cc(C)c(C)cc4F)n3)cc2F)cn1 here?
Answer: Active

Question: And the Activity ([2]; filed as modulator)?
Answer: Active

Question: And the Activity [3]?
Answer: inactive

Question: What about the Activity [4] of the same compound?
Answer: inactive

Question: How did the Activity [6] turn out when Cc1cn(-c2ccc(-c3csc(Nc4ccc(F)cc4C)n3)cc2F)cn1 was run?
Answer: Dose-Dependent Effect

Question: What about the Activity [7] of the same compound?
Answer: Dose-Dependent Effect

Question: What about the Activity [8] of the same compound?
Answer: inactive

Question: And the Activity [9]?
Answer: inactive

Question: With CCc1cc(Nc2nc(-c3ccc(-n4cnc(C)c4)c(F)c3)cs2)c(C)cc1C as the compound, how does the Activity ([5]; filed as modulator) read?
Answer: Active
